Data as given in ChEMBL document CHEMBL1131132, “Acetylcholinesterase inhibitors: synthesis and structure-activity relationships of omega-[N-methyl-N-(3-alkylcarbamoyloxyphenyl)- methyl]aminoalkoxyheteroaryl derivatives” (J Med Chem, 1998).

Legend:
[1] = molecular target: T1, Acetylcholinesterase (Rattus norvegicus, UniProt P37136); test: Inhibitory concentration against rat brain acetylcholinesterase AChE
T1 sequence (P37136 whole entry): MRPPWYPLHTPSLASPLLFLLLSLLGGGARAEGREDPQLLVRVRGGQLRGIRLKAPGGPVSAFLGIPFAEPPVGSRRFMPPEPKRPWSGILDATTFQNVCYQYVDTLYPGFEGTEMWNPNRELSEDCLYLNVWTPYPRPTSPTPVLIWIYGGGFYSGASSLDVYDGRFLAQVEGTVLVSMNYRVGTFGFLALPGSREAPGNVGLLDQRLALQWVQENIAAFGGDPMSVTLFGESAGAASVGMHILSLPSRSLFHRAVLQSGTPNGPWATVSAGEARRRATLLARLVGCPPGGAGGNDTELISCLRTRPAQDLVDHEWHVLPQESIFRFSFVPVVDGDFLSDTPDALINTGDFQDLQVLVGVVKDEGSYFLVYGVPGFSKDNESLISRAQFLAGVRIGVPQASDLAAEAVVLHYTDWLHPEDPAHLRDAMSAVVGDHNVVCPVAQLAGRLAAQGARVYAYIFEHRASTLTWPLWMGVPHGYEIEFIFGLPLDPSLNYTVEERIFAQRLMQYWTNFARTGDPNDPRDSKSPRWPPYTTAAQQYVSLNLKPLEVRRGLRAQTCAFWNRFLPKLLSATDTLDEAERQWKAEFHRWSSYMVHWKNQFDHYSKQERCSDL
Method in brief: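 Adult Wistar rat cerebral cortex, stored frozen, homogenized 1:200 w/v in 25 mM phosphate pH 7.4, warmed 37 °C 5 min, spun 50000g 15 min at 4 °C; pellet resuspended as AChE-enriched fraction. Compound in PBS pH 7.4 with tritiated ACh (final 0.4 mM), 15 min at 37 °C; stopped with chloroacetic acid/NaCl/NaOH; ³H-acetate extracted into isoamyl alcohol/toluene, scintillation counted.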

[2] = molecular target: Cholinesterases; ACHE & BCHE (Homo sapiens) (UniProt P06276+P22303); test: It is the ratio of IC50 for butyrl cholinesterase (BuChE ) to that of acetylcholinesterase (AChE); format: protein assay
Sequence of Cholinesterases; ACHE & BCHE (Homo sapiens) (P06276 whole entry, looked up): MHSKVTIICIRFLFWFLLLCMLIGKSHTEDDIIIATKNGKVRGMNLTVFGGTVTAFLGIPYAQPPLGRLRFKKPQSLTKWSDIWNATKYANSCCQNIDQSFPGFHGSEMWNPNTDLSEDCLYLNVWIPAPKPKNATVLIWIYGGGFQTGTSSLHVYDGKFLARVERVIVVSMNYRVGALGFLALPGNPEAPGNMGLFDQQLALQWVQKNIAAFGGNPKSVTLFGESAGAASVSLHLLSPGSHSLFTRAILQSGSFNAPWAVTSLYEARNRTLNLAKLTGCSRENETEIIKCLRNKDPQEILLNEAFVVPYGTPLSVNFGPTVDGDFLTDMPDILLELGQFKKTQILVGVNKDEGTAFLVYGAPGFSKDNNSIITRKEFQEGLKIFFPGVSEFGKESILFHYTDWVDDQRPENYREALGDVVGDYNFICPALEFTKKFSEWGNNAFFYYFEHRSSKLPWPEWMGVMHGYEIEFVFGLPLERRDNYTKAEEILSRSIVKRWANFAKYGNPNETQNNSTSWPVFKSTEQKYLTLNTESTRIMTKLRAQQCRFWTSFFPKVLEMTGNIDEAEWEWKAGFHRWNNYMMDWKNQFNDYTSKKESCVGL
Sequence of Cholinesterases; ACHE & BCHE (Homo sapiens) (P22303 whole entry, looked up): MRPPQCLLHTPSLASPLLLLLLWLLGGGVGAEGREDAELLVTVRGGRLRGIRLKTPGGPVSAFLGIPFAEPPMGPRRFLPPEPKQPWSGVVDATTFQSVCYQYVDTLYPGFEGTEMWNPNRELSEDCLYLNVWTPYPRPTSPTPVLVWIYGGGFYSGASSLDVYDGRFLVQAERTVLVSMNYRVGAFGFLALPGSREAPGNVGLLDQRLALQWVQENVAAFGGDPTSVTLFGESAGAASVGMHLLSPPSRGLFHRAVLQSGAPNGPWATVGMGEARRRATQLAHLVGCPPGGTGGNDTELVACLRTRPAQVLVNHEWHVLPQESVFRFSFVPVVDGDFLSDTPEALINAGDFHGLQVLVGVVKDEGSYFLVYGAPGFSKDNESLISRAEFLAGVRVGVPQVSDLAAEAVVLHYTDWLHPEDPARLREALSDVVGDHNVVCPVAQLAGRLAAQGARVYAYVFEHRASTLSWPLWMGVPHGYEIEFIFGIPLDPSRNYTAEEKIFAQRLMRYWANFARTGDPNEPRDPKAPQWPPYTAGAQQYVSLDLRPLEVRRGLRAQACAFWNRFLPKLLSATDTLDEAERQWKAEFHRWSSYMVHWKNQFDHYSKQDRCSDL
Method in brief: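 Ellman method, 0.1 M phosphate pH 8.0, 340 µM DTNB. AChE: human erythrocyte 0.035 unit/mL, 550 µM acetylthiocholine. BuChE: human serum 0.035 unit/mL, 550 µM butyrylthiocholine.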

## CN(CCCOc1ccc2c(=O)c3ccccc3oc2c1)Cc1cccc(OC(=O)Nc2ccccc2)c1
[1]
  IC50: > 1000 nM
[2]
  Ratio: 71.4

## CNC(=O)Oc1cccc(CN(C)CCCOc2ccc3ccc(=O)oc3c2)c1
[1]
  IC50: 1.5 nM
[2]
  Ratio: 0.6

## CCCCCCCNC(=O)Oc1cccc(CN(C)CCCOc2ccc3ccc(=O)oc3c2)c1
[1]
  IC50: 2 nM
[2]
  Ratio: 5

## CNC(=O)Oc1cccc(CN(C)CCCCCOc2ccc3c(=O)c4ccccc4oc3c2)c1
[1]
  IC50: > 100 nM
[2]
  Ratio: 101

## CCCCNC(=O)Oc1cccc(CN(C)CCCOc2ccc3c(=O)c4cccnc4oc3c2)c1
[1]
  IC50: 70 nM
[2]
  Ratio: 2.7

## CNC(=O)Oc1cccc(CN(C)CCCOc2ccc3c(=O)cc(-c4ccccc4)oc3c2)c1
[1]
  IC50: 0.6 nM
[2]
  Ratio: 8.2
